Results published in ChEMBL document CHEMBL1153100, “Synthesis and in vivo evaluation of 3-substituted gababutins” (Bioorg Med Chem Lett, 2010).
Active and inactive are the calls of the source. The calls are words filed in the database; no cut-off is given here.

What was measured:
[1] = biological target: Voltage-dependent calcium channel alpha2delta subunit (Sus scrofa, UniProt O77773); assay: Displacement of [3H]gabapentin from calcium channel alpha2delta in pig cerebral cortex membrane after 30 mins; type: cell membranes
Chain of Voltage-dependent calcium channel alpha2delta subunit (O77773 whole entry): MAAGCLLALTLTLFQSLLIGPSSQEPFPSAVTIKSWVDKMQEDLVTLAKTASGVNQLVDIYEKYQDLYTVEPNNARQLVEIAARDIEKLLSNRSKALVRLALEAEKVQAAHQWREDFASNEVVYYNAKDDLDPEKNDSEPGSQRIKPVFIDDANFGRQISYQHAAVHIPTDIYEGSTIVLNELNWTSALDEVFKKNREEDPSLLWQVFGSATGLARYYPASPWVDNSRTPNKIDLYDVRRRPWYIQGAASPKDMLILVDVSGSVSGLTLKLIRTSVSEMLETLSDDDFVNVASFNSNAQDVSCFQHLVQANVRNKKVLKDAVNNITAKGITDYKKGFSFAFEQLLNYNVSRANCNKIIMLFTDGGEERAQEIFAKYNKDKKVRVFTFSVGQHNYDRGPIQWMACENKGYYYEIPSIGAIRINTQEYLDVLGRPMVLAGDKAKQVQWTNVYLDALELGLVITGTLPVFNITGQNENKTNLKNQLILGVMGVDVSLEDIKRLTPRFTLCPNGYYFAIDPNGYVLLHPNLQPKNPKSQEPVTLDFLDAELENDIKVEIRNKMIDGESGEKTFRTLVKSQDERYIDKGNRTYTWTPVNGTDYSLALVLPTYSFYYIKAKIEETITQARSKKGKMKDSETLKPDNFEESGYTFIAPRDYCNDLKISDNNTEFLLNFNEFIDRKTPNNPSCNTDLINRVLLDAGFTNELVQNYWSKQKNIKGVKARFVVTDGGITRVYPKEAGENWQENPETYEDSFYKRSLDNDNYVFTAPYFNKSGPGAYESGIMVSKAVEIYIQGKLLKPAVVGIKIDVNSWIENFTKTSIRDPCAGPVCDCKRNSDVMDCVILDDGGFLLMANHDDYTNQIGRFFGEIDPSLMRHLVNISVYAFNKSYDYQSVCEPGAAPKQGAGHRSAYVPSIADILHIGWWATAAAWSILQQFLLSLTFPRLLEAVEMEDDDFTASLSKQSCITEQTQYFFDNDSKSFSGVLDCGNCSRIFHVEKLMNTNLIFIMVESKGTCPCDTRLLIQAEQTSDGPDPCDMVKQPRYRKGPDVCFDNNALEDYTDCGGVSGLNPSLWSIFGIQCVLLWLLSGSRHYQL

[2] = test system: Rattus norvegicus; assay: Antihyperalgesic effect in carrageenan-induced rat inflammatory pain model assessed as reversal of hyperalgesia at 30 mg/kg, po; type: functional, organism-based; parameters: dose 30 mg/kg
Summary of the method: (§1)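 Rats received intraplantar carrageenan in the paw, and thermal hyperalgesia was allowed to form over 2 h, to a paw-withdrawal latency of 2.5 s. Test compound was then given orally. Reversal of hyperalgesia was read as the time to paw withdrawal.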

[3] = test system: Rattus norvegicus; assay: Analgesic activity in po dosed rat assessed as increase in number shocks received for 10 mins; type: functional; conditions: read-out: MED
Summary of the method: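 Vogel conflict model: rats were dosed orally at different doses, then placed in a cage with a drinking tube that delivered a shock at each drink. The mean number of shocks per rat was counted over 10 min. The minimum effective dose was taken from significance versus vehicle (P <0.05).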

[4] = test system: Rattus norvegicus; assay: Antihyperalgesic effect in carrageenan-induced rat inflammatory pain model assessed as reversal of hyperalgesia at 1 to 30 mg/kg, po; type: functional, organism-based; summary of the method: as §1
[5] = test system: Rattus norvegicus; assay: Antihyperalgesic effect in carrageenan-induced intrathecal dosed rat inflammatory pain model assessed as reversal of hyperalgesia; type: functional, organism-based

SMILES: CC[C@@H]1CCC(CN)(CC(=O)O)C1 (stereo not given in full)
- IC50 [1]: 0.053 µM

SMILES: C[C@@H]1CCC(CN)(CC(=O)O)C1 (stereo not given in full)
- IC50 [1]: 0.088 µM

SMILES: CC[C@H]1CCC(CN)(CC(=O)O)C1 (stereo not given in full)
- IC50 [1]: 0.706 µM

SMILES: CC1(C)CCC(CN)(CC(=O)O)C1 (stereo not given)
- IC50 [1]: 3.18 µM

SMILES: C[C@@H]1CC[C@@](CN)(CC(=O)O)C1
- IC50 [1]: 0.071 µM
- Activity [2]: Active
- minimal effective dose [3]: 30 mg/kg

SMILES: C[C@@H]1CC[C@](CN)(CC(=O)O)C1
- Activity [4]: inactive
- Activity [5]: Active
- IC50 [1]: 0.03 µM
- minimal effective dose [3]: 3 mg/kg

SMILES: CCC[C@@H]1CCC(CN)(CC(=O)O)C1 (stereo not given in full)
- IC50 [1]: 0.029 µM

SMILES: CC1CCC(CN)(CC(=O)O)C1 (mixture of isomers)
- IC50 [1]: 0.082 µM

SMILES: CC(C)(C)C1CCC(CN)(CC(=O)O)C1 (mixture of isomers)
- IC50 [1]: > 10 µM

SMILES: CCCC1CCC(CN)(CC(=O)O)C1 (mixture of isomers)
- IC50 [1]: 0.069 µM

SMILES: CC(C)CC1CCC(CN)(CC(=O)O)C1 (mixture of isomers)
- IC50 [1]: 0.76 µM

SMILES: CCC1CCC(CN)(CC(=O)O)C1 (mixture of isomers)
- IC50 [1]: 0.055 µM

SMILES: CCCCC1CCC(CN)(CC(=O)O)C1 (mixture of isomers)
- IC50 [1]: 0.69 µM

SMILES: NCC1(CC(=O)O)CCC(c2ccccc2)C1 (mixture of isomers)
- IC50 [1]: 5.06 µM

SMILES: NCC1(CC(=O)O)CCC(Cc2ccccc2)C1 (mixture of isomers)
- IC50 [1]: 9.28 µM

SMILES: NCC1(CC(=O)O)CCC(CCc2ccccc2)C1 (mixture of isomers)
- IC50 [1]: 6.23 µM

SMILES: CCC[C@H]1CCC(CN)(CC(=O)O)C1 (single isomer, unassigned)
- IC50 [1]: 1.2 µM

SMILES: C[C@H]1CCC(CN)(CC(=O)O)C1 (single isomer, unassigned)
- IC50 [1]: 1.3 µM

SMILES: NCC1(CC(=O)O)CCCC1 [GABABUTIN]
- IC50 [1]: 0.42 µM

SMILES: CC(C)C[C@H](CN)CC(=O)O [PREGABALIN]
- minimal effective dose [3]: 10 mg/kg
